From ChEMBL document CHEMBL3351741, “Fused heterocycles bearing bridgehead nitrogen as potent HIV-1 NNRTIs. Part 2: discovery of novel [1,2,4]Triazolo[1,5-a]pyrimidines using a structure-guided core-refining approach” (Eur J Med Chem, 2014)

What was measured:
[1] = system: Human immunodeficiency virus 1; assay: Antiviral activity against HIV-1 3B infected in human MT4 cells assessed as protection from viral cytopathicity after 5 days by MTT assay; assay type: functional, organism-based; settings: Human immunodeficiency virus 1, 3B, MT4, 120 h
Summary of the method: (§1)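 MT-4 cells (6 × 10⁵ cells/ml) infected with HIV-1 IIIB or HIV-2 ROD stock at 100-300 CCID₅₀; compounds added as 10× stocks. After 5 days, viability read by MTT reduction at 540 and 690 nm, using median OD of two or three wells. EC₅₀ is the concentration giving 50% protection from viral cytopathicity.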

[2] = system: Human immunodeficiency virus 1; assay: Antiviral activity against HIV-1 RES056 harboring RT K103N/Y181C double mutant infected in human MT4 cells assessed as protection from viral cytopathicity after 5 days by MTT assay; assay type: functional, organism-based; settings: Human immunodeficiency virus 1, RES056, MT4, 120 h
Summary of the method: (§2)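 MT-4 cells resuspended at 6 × 10⁵ cells/ml, infected with HIV-1 IIIB, RES056 or HIV-2 ROD at 100-300 CCID50, or mock-infected; test compounds added from 10× stocks. After 5 days, viability read by MTT at 540 and 690 nm, median OD of two or three wells. EC50 = 50% protection from cytopathicity; CC50 = 50% viability loss in mock-infected cells; SI = CC50/EC50.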

[3] = system: Human immunodeficiency virus 2; assay: Antiviral activity against HIV-2 ROD infected in human MT4 cells assessed as protection from viral cytopathicity after 5 days by MTT assay; assay type: functional, organism-based; settings: Human immunodeficiency virus 2, ISOLATE ROD, MT4, 120 h; summary of the method: as §1
[4] = Cytotoxicity against mock-infected human MT4 cells after 5 days by MTT assay; assay type: cell-based
Summary of the method: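 Mock-infected MT-4 cells (6 × 10⁵ cells/ml) received culture medium in place of virus and were exposed to compounds added as 10× stocks. After 5 days, viability was read by MTT at 540 and 690 nm, using median OD of two or three wells. CC₅₀ is the concentration cutting viability by 50%. '>' marks the highest concentration tested without cytotoxicity.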

[5] = Selectivity index, ratio of CC50 for mock-infected human MT4 cells to EC50 for HIV-1 3B infected in human MT4 cells; assay type: toxicity, cell-based; settings: mock-infected and infected with HIV-1 3B, read-out: Ratio CC50/EC50; summary of the method: as §2
[6] = Selectivity index, ratio of CC50 for mock-infected human MT4 cells to EC50 for HIV-1 RES056 harboring RT K103N/Y181C double mutant infected in human MT4 cells; assay type: toxicity, cell-based; settings: read-out: Ratio CC50/EC50; summary of the method: as §2
[7] = Selectivity index, ratio of CC50 for mock-infected human MT4 cells to EC50 for HIV-2 ROD infected in human MT4 cells; assay type: toxicity, cell-based; settings: mock-infected and infected with HIV-2 ROD, read-out: Ratio CC50/EC50; summary of the method: as §2
[8] = system: Human immunodeficiency virus 1; assay: Antiviral activity against HIV-1 harboring wild-type reverse transcriptase; assay type: functional, organism-based
[9] = system: Human immunodeficiency virus 1; assay: Antiviral activity against HIV-1 harboring RT Y181C mutant; assay type: functional, organism-based
[10] = system: Human immunodeficiency virus 1; assay: Antiviral activity against HIV-1 harboring RT Y188L mutant; assay type: functional, organism-based
[11] = system: Human immunodeficiency virus 1; assay: Antiviral activity against HIV-1 harboring RT K103N/Y181C double mutant; assay type: functional, organism-based
[12] = target: Human immunodeficiency virus type 1 reverse transcriptase (Human immunodeficiency virus 1, UniProt Q72547); assay: Inhibition of purified recombinant HIV-1 reverse transcriptase after 1 hr using biotin-labeled dUTP by digoxigenin-peroxidase assay
Summary of the method: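 Kit-based colorimetric ELISA with recombinant wild-type HIV-1 RT, poly(A)·oligo(dT)15 template/primer, dNTPs including digoxigenin- and biotin-labeled dUTP, in lysis buffer ± inhibitor, incubated 1 h at 37 °C. Product captured on streptavidin, detected with anti-DIG-peroxidase and ABTS, absorbance at 405 nm. Several concentrations tested; % inhibition taken relative to the no-inhibitor sample.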

Compound: COc1ccc(Nc2cc(Oc3c(C)cc(C)cc3C)n3ncnc3n2)cc1
- EC50 [1]: 0.2 µM
- EC50 [2]: > 37 µM
- EC50 [3]: > 37 µM
- CC50 at 120 h [4]: 37 µM
- selectivity ratio [5]: 165
- selectivity ratio [6]: < 1
- selectivity ratio [7]: < 1

Compound: CC(C)Nc1cccnc1N1CCN(C(=O)c2cc3cc(NS(C)(=O)=O)ccc3[nH]2)CC1 [DELAVIRDINE]
- EC50 [1]: 0.07 µM
- EC50 [2]: > 36 µM
- CC50 at 120 h [4]: > 36 µM
- selectivity ratio [5]: > 494
- selectivity ratio [6]: 1

Compound: N#Cc1ccc(Nc2cc(Oc3c(F)cc(F)cc3F)nc3ncnn23)cc1
- EC50 [1]: > 174 µM
- EC50 [2]: > 174 µM
- EC50 [3]: > 174 µM
- CC50 at 120 h [4]: 174 µM
- selectivity ratio [5]: < 1
- selectivity ratio [6]: < 1
- selectivity ratio [7]: < 1

Compound: Cc1cc(Br)cc(C)c1Oc1cc(Nc2ccc(C#N)cc2)n2ncnc2n1
- EC50 [1]: 0.3 µM
- EC50 [2]: > 128 µM
- EC50 [3]: > 128 µM
- CC50 at 120 h [4]: 128 µM
- selectivity ratio [5]: 427
- selectivity ratio [6]: < 1
- selectivity ratio [7]: < 1

Compound: Cc1cc(C)c(Nc2cc(Nc3ccc(C#N)cc3)nc3ncnn23)c(C)c1
- EC50 [1]: 0.02 µM
- EC50 [2]: 7.6 µM
- EC50 [3]: > 190 µM
- CC50 at 120 h [4]: 190 µM
- selectivity ratio [5]: 8990
- selectivity ratio [6]: 25
- selectivity ratio [7]: < 1

Compound: Cc1cc(C)c(Oc2cc(Nc3ccc([N+](=O)[O-])cc3)nc3ncnn23)c(C)c1
- EC50 [1]: 0.6 µM
- EC50 [2]: > 33 µM
- EC50 [3]: > 33 µM
- CC50 at 120 h [4]: 33 µM
- selectivity ratio [5]: 57
- selectivity ratio [6]: < 1
- selectivity ratio [7]: < 1

Compound: Cc1cc(Br)c(Oc2cc(Nc3ccc(C#N)cc3)nc3ncnn23)c(Br)c1
- EC50 [1]: 0.05 µM
- EC50 [2]: > 192 µM
- EC50 [3]: > 192 µM
- CC50 at 120 h [4]: 192 µM
- selectivity ratio [5]: 3620
- selectivity ratio [6]: < 1
- selectivity ratio [7]: < 1

Compound: Cc1ccc(Nc2cc(Oc3c(C)cc(C)cc3C)n3ncnc3n2)cc1
- EC50 [1]: 0.07 µM
- EC50 [2]: > 47 µM
- EC50 [3]: > 47 µM
- CC50 at 120 h [4]: 47 µM
- selectivity ratio [5]: 649
- selectivity ratio [6]: < 1
- selectivity ratio [7]: < 1

Compound: Cc1cc(C#N)cc(C)c1Oc1nc(Nc2ccc(C#N)cc2)nc2cc[nH]c12
- EC50 [8]: 0.00025 µM
- EC50 [9]: 0.0014 µM
- EC50 [10]: 0.0011 µM
- EC50 [11]: 0.0038 µM

Compound: N#Cc1ccc(Nc2cc(Oc3c(Cl)cc(Cl)cc3Cl)n3ncnc3n2)cc1
- EC50 [1]: 0.6 µM
- EC50 [2]: > 29 µM
- EC50 [3]: > 29 µM
- CC50 at 120 h [4]: 29 µM
- selectivity ratio [5]: 47
- selectivity ratio [6]: < 1
- selectivity ratio [7]: < 1

Compound: Cc1cccc(C)c1Oc1cc(Nc2ccc(C#N)cc2)n2ncnc2n1
- EC50 [1]: 1.5 µM
- EC50 [2]: > 253 µM
- EC50 [3]: > 253 µM
- CC50 at 120 h [4]: 253 µM
- selectivity ratio [5]: 170
- selectivity ratio [6]: < 1
- selectivity ratio [7]: < 1

Compound: Cc1cc(C#N)cc(C)c1Oc1cc(Nc2ccc(C#N)cc2)nc2ncnn12
- EC50 [1]: 1.2 µM
- EC50 [2]: > 224 µM
- EC50 [3]: > 224 µM
- CC50 at 120 h [4]: 224 µM
- selectivity ratio [5]: 182
- selectivity ratio [6]: < 1
- selectivity ratio [7]: < 1
- IC50 [12]: 0.39 µM

Compound: N#Cc1ccc(Nc2cc(Oc3c(Br)cc(Br)cc3Br)n3ncnc3n2)cc1
- EC50 [1]: 0.3 µM
- EC50 [2]: > 47 µM
- EC50 [3]: > 47 µM
- CC50 at 120 h [4]: 47 µM
- selectivity ratio [5]: 142
- selectivity ratio [6]: < 1
- selectivity ratio [7]: < 1

Compound: Cc1cc(C#N)cc(C)c1Oc1nc(Nc2ccc(C#N)cc2)nc2[nH]ccc12
- EC50 [8]: 0.00016 µM
- EC50 [9]: 0.0045 µM
- EC50 [10]: 0.004 µM
- EC50 [11]: 0.0078 µM

Compound: Cc1ccnc2c1NC(=O)c1cccnc1N2C1CC1 [NEVIRAPINE]
- EC50 [1]: 0.15 µM
- EC50 [2]: 2.9 µM
- CC50 at 120 h [4]: > 15 µM
- selectivity ratio [5]: > 14
- selectivity ratio [6]: > 5

Compound: Cc1cc(Br)cc(C)c1Oc1cc(Nc2ccc(C#N)cc2)nc2ncnn12
- EC50 [1]: 0.23 µM
- EC50 [2]: > 136 µM
- EC50 [3]: > 136 µM
- CC50 at 120 h [4]: 136 µM
- selectivity ratio [5]: 579
- selectivity ratio [6]: < 1
- selectivity ratio [7]: < 1

Compound: Cc1cccc(C)c1Nc1cc(Nc2ccc(C#N)cc2)nc2ncnn12
- EC50 [1]: 2.1 µM
- EC50 [2]: > 272 µM
- EC50 [3]: > 272 µM
- CC50 at 120 h [4]: 272 µM
- selectivity ratio [5]: 127
- selectivity ratio [6]: < 1
- selectivity ratio [7]: < 1

Compound: Cc1cc(C)c(Oc2cc(Nc3ccc(C#N)cc3)nc3ncnn23)c(C)c1
- EC50 [1]: 0.05 µM
- EC50 [2]: > 164 µM
- EC50 [3]: > 164 µM
- CC50 at 120 h [4]: 164 µM
- selectivity ratio [5]: 3200
- selectivity ratio [6]: < 1
- selectivity ratio [7]: < 1

Compound: Cc1cccc(C)c1Oc1cc(Nc2ccc(C#N)cc2)nc2ncnn12
- EC50 [1]: 1.3 µM
- EC50 [2]: > 233 µM
- EC50 [3]: > 233 µM
- CC50 at 120 h [4]: 233 µM
- selectivity ratio [5]: 182
- selectivity ratio [6]: < 1
- selectivity ratio [7]: < 1

Compound: N#Cc1ccc(Nc2cc(Oc3c(Cl)cccc3Cl)n3ncnc3n2)cc1
- EC50 [1]: 3.4 µM
- EC50 [2]: > 150 µM
- EC50 [3]: > 150 µM
- CC50 at 120 h [4]: 150 µM
- selectivity ratio [5]: 44
- selectivity ratio [6]: < 1
- selectivity ratio [7]: < 1

Compound: Cc1cc(C)c(Oc2cc(Nc3ccc(C#N)cc3)n3ncnc3n2)c(C)c1
- EC50 [1]: 0.07 µM
- EC50 [2]: ≥ 50 µM
- EC50 [3]: > 106 µM
- CC50 at 120 h [4]: 106 µM
- selectivity ratio [5]: 1450
- selectivity ratio [6]: ≤ 2
- selectivity ratio [7]: < 1

Compound: N#Cc1ccc(Nc2cc(Oc3c(Cl)cc(Cl)cc3Cl)nc3ncnn23)cc1
- EC50 [1]: 0.3 µM
- EC50 [2]: > 32 µM
- EC50 [3]: > 32 µM
- CC50 at 120 h [4]: 32 µM
- selectivity ratio [5]: 109
- selectivity ratio [6]: < 1
- selectivity ratio [7]: < 1

Compound: Cc1cc(C)c(Oc2cc(Nc3ccc(Cl)cc3)nc3ncnn23)c(C)c1
- EC50 [1]: 0.05 µM
- EC50 [2]: > 46 µM
- EC50 [3]: > 46 µM
- CC50 at 120 h [4]: 46 µM
- selectivity ratio [5]: 864
- selectivity ratio [6]: < 1
- selectivity ratio [7]: < 1

Compound: Cc1cc(Cl)cc(C)c1Oc1cc(Nc2ccc(C#N)cc2)nc2ncnn12
- EC50 [1]: 0.4 µM
- EC50 [2]: > 104 µM
- EC50 [3]: > 104 µM
- CC50 at 120 h [4]: 104 µM
- selectivity ratio [5]: 256
- selectivity ratio [6]: < 1
- selectivity ratio [7]: < 1
